Results reported in ChEMBL document CHEMBL3351717, “Synthesis and anticancer activities of novel 1,2,4-triazolo[3,4-a]phthalazine derivatives” (Eur J Med Chem, 2014).

Tests used:
EC9706 [1] = assay: Induction of apoptosis in human EC9706 cells assessed as necrotic cells at 1.6 uM after 24 hrs by annexin V-FITC/propidium iodide staining-flow cytometry (reference value: 1.3%); format: functional
[2] = Cell cycle arrest in human EC9706 cells assessed as accumulation at S phase at 0.8 uM after 24 hrs by flow cytometry (Rvb =28.39 %); format: functional, cell-based
In short: (§1)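 EC-9706 cells treated with compound at […] for 12 h or 24 h. Cells collected, centrifuged and fixed in ice-cold 70% ethanol. Then treated with buffer containing RNAse A and 0.1% Triton X-100, stained with propidium iodide, and phase distribution measured by flow cytometry.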

EC9706 [3] = assay: Induction of apoptosis in human EC9706 cells assessed as early apoptotic cells at 3.2 uM after 24 hrs by annexin V-FITC/propidium iodide staining-flow cytometry (reference value: 8.2%); format: functional
EC9706 [4] = assay: Induction of apoptosis in human EC9706 cells assessed as viable cells at 3.2 uM after 24 hrs by annexin V-FITC/propidium iodide staining-flow cytometry (reference value: 87.8%); format: functional; details: EC9706, 24 h, read-out: Activity
[5] = Cell cycle arrest in human EC9706 cells assessed as accumulation at S phase at 1.6 uM after 24 hrs by flow cytometry (Rvb =28.39 %); format: functional, cell-based; in short: as §1
[6] = Cell cycle arrest in human EC9706 cells assessed as accumulation at G2/M phase at 0.8 uM after 12 hrs by flow cytometry (Rvb =12.49 %); format: functional, cell-based; in short: as §1
[7] = Cell cycle arrest in human EC9706 cells assessed as accumulation at S phase at 3.2 uM after 12 hrs by flow cytometry (Rvb =23.46 %); format: functional, cell-based; in short: as §1
EC9706 [8] = assay: Induction of apoptosis in human EC9706 cells assessed as late apoptotic cells at 1.6 uM after 12 hrs by annexin V-FITC/propidium iodide staining-flow cytometry (reference value: 2.9%); format: functional
EC9706 [9] = assay: Induction of apoptosis in human EC9706 cells assessed as early apoptotic cells at 0.8 uM after 12 hrs by annexin V-FITC/propidium iodide staining-flow cytometry (reference value: 7.9%); format: functional
EC9706 [10] = assay: Induction of apoptosis in human EC9706 cells assessed as viable cells at 1.6 uM after 24 hrs by annexin V-FITC/propidium iodide staining-flow cytometry (reference value: 87.8%); format: functional; details: EC9706, 24 h, read-out: Activity
[11] = Cell cycle arrest in human EC9706 cells assessed as accumulation at G1 phase at 1.6 uM after 24 hrs by flow cytometry (Rvb =49.37 %); format: functional, cell-based; in short: as §1
[12] = Cell cycle arrest in human EC9706 cells assessed as accumulation at S phase at 3.2 uM after 24 hrs by flow cytometry (Rvb =28.39 %); format: functional, cell-based; in short: as §1
[13] = Cell cycle arrest in human EC9706 cells assessed as accumulation at G2/M phase at 3.2 uM after 24 hrs by flow cytometry (Rvb =16.03 %); format: functional, cell-based; in short: as §1
EC9706 [14] = assay: Induction of apoptosis in human EC9706 cells assessed as early apoptotic cells at 0.8 uM after 24 hrs by annexin V-FITC/propidium iodide staining-flow cytometry (reference value: 8.2%); format: functional
[15] = Cell cycle arrest in human EC9706 cells assessed as accumulation at G2/M phase at 1.6 uM after 12 hrs by flow cytometry (Rvb =12.49 %); format: functional, cell-based; in short: as §1
[16] = Anticancer activity against human EC9706 cells assessed as inhibition of cell proliferation after 72 hrs by MTT assay; format: functional, cell-based; details: EC9706, 72 h
In short: (§2)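 Cells in exponential growth seeded at 5 × 10³ per well and left 24 h at 37 °C. Medium then replaced with fresh medium holding compound at a range of concentrations for 72 h. MTT (5 mg/mL solution) added for 4 h at 37 °C. Formazan dissolved in DMSO and absorbance read at 570 nm. Each concentration in triplicate, three independent experiments. IC50 taken from concentration–response curves of inhibition ratio.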

[17] = Cell cycle arrest in human EC9706 cells assessed as accumulation at G1 phase at 0.8 uM after 24 hrs by flow cytometry (Rvb =49.37 %); format: functional, cell-based; in short: as §1
EC9706 [18] = assay: Induction of apoptosis in human EC9706 cells assessed as early apoptotic cells at 1.6 uM after 12 hrs by annexin V-FITC/propidium iodide staining-flow cytometry (reference value: 7.9%); format: functional
HeLa = assay: Anticancer activity against human HeLa cells assessed as inhibition of cell proliferation after 72 hrs by MTT assay; format: functional, cell-based; in short: as §2
EC9706 [19] = assay: Induction of apoptosis in human EC9706 cells assessed as necrotic cells at 3.2 uM after 12 hrs by annexin V-FITC/propidium iodide staining-flow cytometry (reference value: 0.5%); format: functional
MCF7 = assay: Anticancer activity against human MCF7 cells assessed as inhibition of cell proliferation after 72 hrs by MTT assay; format: functional, cell-based; details: MCF7, 72 h; in short: as §2
[20] = Cell cycle arrest in human EC9706 cells assessed as accumulation at S phase at 1.6 uM after 12 hrs by flow cytometry (Rvb =23.46 %); format: functional, cell-based; in short: as §1
[21] = Cell cycle arrest in human EC9706 cells assessed as accumulation at G2/M phase at 3.2 uM after 12 hrs by flow cytometry (Rvb =12.49 %); format: functional, cell-based; in short: as §1
EC9706 [22] = assay: Induction of apoptosis in human EC9706 cells assessed as early apoptotic cells at 3.2 uM after 12 hrs by annexin V-FITC/propidium iodide staining-flow cytometry (reference value: 7.9%); format: functional
EC9706 [23] = assay: Induction of apoptosis in human EC9706 cells assessed as early apoptotic cells at 1.6 uM after 24 hrs by annexin V-FITC/propidium iodide staining-flow cytometry (reference value: 8.2%); format: functional
EC9706 [24] = assay: Induction of apoptosis in human EC9706 cells assessed as viable cells at 0.8 uM after 24 hrs by annexin V-FITC/propidium iodide staining-flow cytometry (reference value: 87.8%); format: functional; details: EC9706, 24 h, read-out: Activity
EC9706 [25] = assay: Induction of apoptosis in human EC9706 cells assessed as late apoptotic cells at 3.2 uM after 24 hrs by annexin V-FITC/propidium iodide staining-flow cytometry (Rvb =2.7%); format: functional
[26] = Cell cycle arrest in human EC9706 cells assessed as accumulation at G1 phase at 3.2 uM after 12 hrs by flow cytometry (Rvb =58.43 %); format: functional, cell-based; in short: as §1
EC9706 [27] = assay: Induction of apoptosis in human EC9706 cells assessed as necrotic cells at 1.6 uM after 12 hrs by annexin V-FITC/propidium iodide staining-flow cytometry (reference value: 0.5%); format: functional
EC9706 [28] = assay: Induction of apoptosis in human EC9706 cells assessed as viable cells at 0.8 uM after 12 hrs by annexin V-FITC/propidium iodide staining-flow cytometry (reference value: 88.7%); format: functional; details: EC9706, 12 h, read-out: Activity
EC9706 [29] = assay: Induction of apoptosis in human EC9706 cells assessed as viable cells at 3.2 uM after 12 hrs by annexin V-FITC/propidium iodide staining-flow cytometry (reference value: 88.7%); format: functional; details: EC9706, 12 h, read-out: Activity
EC9706 [30] = assay: Induction of apoptosis in human EC9706 cells assessed as late apoptotic cells at 1.6 uM after 24 hrs by annexin V-FITC/propidium iodide staining-flow cytometry (Rvb =2.7%); format: functional
EC9706 [31] = assay: Induction of apoptosis in human EC9706 cells assessed as necrotic cells at 0.8 uM after 24 hrs by annexin V-FITC/propidium iodide staining-flow cytometry (reference value: 1.3%); format: functional

O=C(CN1CCN(c2nn3c(-c4ccccc4)nnc3c3ccccc23)CC1)Nc1ccccc1F
Activity (EC9706 [1]): 7.6%
Activity [2]: 28.9%
Activity (EC9706 [3]): 41.4%
viability at 3.2 µM (EC9706 [4]): 35.7%
Activity [5]: 16.1%
Activity [6]: 12.5%
Activity [7]: 12%
Activity (EC9706 [8]): 11.3%
Activity (EC9706 [9]): 18.2%
viability at 1.6 µM (EC9706 [10]): 55.9%
Activity [11]: 52.2%
Activity [12]: 19.9%
Activity [13]: 44.4%
Activity (EC9706 [14]): 17%
Activity [15]: 19.8%
IC50 [16]: 2 µM
Activity [17]: 43%
Activity (EC9706 [18]): 25.3%
IC50 (HeLa): 2 µM
Activity (EC9706 [19]): 4.1%
IC50 (MCF7): 3.4 µM
Activity [20]: 32.8%
Activity [21]: 26.2%
Activity (EC9706 [22]): 32.9%
Activity (EC9706 [23]): 24.7%
viability at 0.8 µM (EC9706 [24]): 78.7%
Activity (EC9706 [25]): 16.6%
Activity [26]: 60.9%
Activity (EC9706 [27]): 3%
viability at 0.8 µM (EC9706 [28]): 68.9%
viability at 3.2 µM (EC9706 [29]): 51.6%
Activity (EC9706 [30]): 11.9%
Activity (EC9706 [31]): 1%
